Assay results: PMC9477609 (Journal of Molecular Liquids, 2022)
≈ marks a conversion by molar mass, not a printed value.

Columns and labels:
[1] = water solubility of neat and equilibrated powders; format: physicochemical; details: for water solubility: neat and solvent-equilibrated dry powders
[2] = cited from earlier work
MCF-7 = details: read-out: cell proliferation inhibitor IC50; MCF-7 ref 5; cited from earlier work
[3] = apparent thermodynamic analysis: dissolution Gibbs free energy; format: physicochemical
Summary of the method: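 Excess solid was added to the pure solvent, vortexed and sonicated, then shaken for 24 h at 300 rpm at each temperature from 298.15 to 323.15 K. Samples were centrifuged for 20 min at 8000 rpm and 25 °C. Supernatant was diluted in MeOH/water 8:2 and read by absorbance at 330 nm against a 5–35 µg/mL calibration. Mole fraction solubility was the mean of triplicates. Dissolution thermodynamics came from Van't Hoff analysis.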

parasitic proliferation = details: cited from earlier work
MDA-MB-231 = details: human breast cancer cell lines (MDA-MB-231) ref 5; cited from earlier work
snails = details: cited from earlier work
[4] = in water, PBS (pH 7.4), SGF and SIF; no reference given; cited from earlier work
hepatitis C virus = details: cited from earlier work

O=C(Nc1ccc([N+](=O)[O-])cc1Cl)c1cc(Cl)ccc1O [NCL-DMSO]
water solubility [1]: 18.082 ± 0.045 µg/mL (≈ 55.3 µM)

O=C(Nc1ccc([N+](=O)[O-])cc1Cl)c1cc(Cl)ccc1O [NCL-MeOH]
water solubility [1]: 16.261 ± 0.082 µg/mL (≈ 49.7 µM)

C[S+](C)[O-] [dimethyl sulfoxide]
log P [2]: −1.35

CO [methanol]
log P [2]: −0.69

O=C(Nc1ccc([N+](=O)[O-])cc1Cl)c1cc(Cl)ccc1O [niclosamide, N-(2′-chloro-4′-nitrophenyl)-5-chlorosalicylamide]
IC50 (MCF-7): 1060 nM
ΔdisG, dissolution Gibbs free energy ([3]; 1-butanol, 298.15 K): -0.48423 kcal/mol
ΔdisG, dissolution Gibbs free energy ([3]; 1-butanol, 303.15 K): -0.48341 kcal/mol
ΔdisG, dissolution Gibbs free energy ([3]; 1-butanol, 308.15 K): -0.48255 kcal/mol
ΔdisG, dissolution Gibbs free energy ([3]; 1-butanol, 313.15 K): -0.48176 kcal/mol
ΔdisG, dissolution Gibbs free energy ([3]; 1-butanol, 318.15 K): -0.48088 kcal/mol
ΔdisG, dissolution Gibbs free energy ([3]; 1-butanol, 323.15 K): -0.48009 kcal/mol
ΔdisG, dissolution Gibbs free energy ([3]; 2-propanol, 298.15 K): -0.09434 kcal/mol
ΔdisG, dissolution Gibbs free energy ([3]; 2-propanol, 303.15 K): -0.09015 kcal/mol
ΔdisG, dissolution Gibbs free energy ([3]; 2-propanol, 308.15 K): -0.08597 kcal/mol
ΔdisG, dissolution Gibbs free energy ([3]; 2-propanol, 313.15 K): -0.08179 kcal/mol
ΔdisG, dissolution Gibbs free energy ([3]; 2-propanol, 318.15 K): -0.07763 kcal/mol
ΔdisG, dissolution Gibbs free energy ([3]; 2-propanol, 323.15 K): -0.07345 kcal/mol
ΔdisG, dissolution Gibbs free energy ([3]; DMSO, 298.15 K): 0.1837 kcal/mol
ΔdisG, dissolution Gibbs free energy ([3]; DMSO, 303.15 K): 0.1905 kcal/mol
ΔdisG, dissolution Gibbs free energy ([3]; DMSO, 308.15 K): 0.1973 kcal/mol
ΔdisG, dissolution Gibbs free energy ([3]; DMSO, 313.15 K): 0.2041 kcal/mol
ΔdisG, dissolution Gibbs free energy ([3]; DMSO, 318.15 K): 0.2109 kcal/mol
ΔdisG, dissolution Gibbs free energy ([3]; DMSO, 323.15 K): 0.2177 kcal/mol
ΔdisG, dissolution Gibbs free energy ([3]; Ethanol, 298.15 K): 0.3086 kcal/mol
ΔdisG, dissolution Gibbs free energy ([3]; Ethanol, 303.15 K): 0.31637 kcal/mol
ΔdisG, dissolution Gibbs free energy ([3]; Ethanol, 308.15 K): 0.32414 kcal/mol
ΔdisG, dissolution Gibbs free energy ([3]; Ethanol, 313.15 K): 0.33191 kcal/mol
ΔdisG, dissolution Gibbs free energy ([3]; Ethanol, 318.15 K): 0.33967 kcal/mol
ΔdisG, dissolution Gibbs free energy ([3]; Ethanol, 323.15 K): 0.34744 kcal/mol
ΔdisG, dissolution Gibbs free energy ([3]; Methanol, 298.15 K): 1.3769 kcal/mol
ΔdisG, dissolution Gibbs free energy ([3]; Methanol, 303.15 K): 1.3941 kcal/mol
ΔdisG, dissolution Gibbs free energy ([3]; Methanol, 308.15 K): 1.4113 kcal/mol
ΔdisG, dissolution Gibbs free energy ([3]; Methanol, 313.15 K): 1.4285 kcal/mol
ΔdisG, dissolution Gibbs free energy ([3]; Methanol, 318.15 K): 1.4457 kcal/mol
ΔdisG, dissolution Gibbs free energy ([3]; Methanol, 323.15 K): 1.463 kcal/mol
ΔdisG, dissolution Gibbs free energy ([3]; PEG-200, 298.15 K): -0.1837 kcal/mol
ΔdisG, dissolution Gibbs free energy ([3]; PEG-200, 303.15 K): -0.1807 kcal/mol
ΔdisG, dissolution Gibbs free energy ([3]; PEG-200, 308.15 K): -0.1777 kcal/mol
ΔdisG, dissolution Gibbs free energy ([3]; PEG-200, 313.15 K): -0.1747 kcal/mol
ΔdisG, dissolution Gibbs free energy ([3]; PEG-200, 318.15 K): -0.1717 kcal/mol
ΔdisG, dissolution Gibbs free energy ([3]; PEG-200, 323.15 K): -0.1687 kcal/mol
ΔdisG, dissolution Gibbs free energy ([3]; PEG-400, 298.15 K): -0.50012 kcal/mol
ΔdisG, dissolution Gibbs free energy ([3]; PEG-400, 303.15 K): -0.50024 kcal/mol
ΔdisG, dissolution Gibbs free energy ([3]; PEG-400, 308.15 K): -0.50038 kcal/mol
ΔdisG, dissolution Gibbs free energy ([3]; PEG-400, 313.15 K): -0.50048 kcal/mol
ΔdisG, dissolution Gibbs free energy ([3]; PEG-400, 318.15 K): -0.50067 kcal/mol
ΔdisG, dissolution Gibbs free energy ([3]; PEG-400, 323.15 K): -0.50079 kcal/mol
ΔdisG, dissolution Gibbs free energy ([3]; Water, 298.15 K): 0.1407 kcal/mol
ΔdisG, dissolution Gibbs free energy ([3]; Water, 303.15 K): 0.1507 kcal/mol
ΔdisG, dissolution Gibbs free energy ([3]; Water, 308.15 K): 0.1608 kcal/mol
ΔdisG, dissolution Gibbs free energy ([3]; Water, 313.15 K): 0.1709 kcal/mol
ΔdisG, dissolution Gibbs free energy ([3]; Water, 318.15 K): 0.181 kcal/mol
ΔdisG, dissolution Gibbs free energy ([3]; Water, 323.15 K): 0.1911 kcal/mol
solubility ([1]; water): 20.76 ± 0.099 µg/mL (≈ 63.5 µM)
parasitic proliferation inhibitor MIC50 (parasitic proliferation): 200–250 nM/L
apoptosis inducer, concentration (MDA-MB-231): 1–10 µM/L
lethal concentration in snails (snails): 0.3 mg/L
aqueous solubility [4]: 6 to 20 µg/mL
hepatitis C virus replication inhibitor (hepatitis C virus): 0.16 µM/L
